This is an account of results in ChEMBL document CHEMBL1127054, “3-Aryl-2-(3'-substituted-1',2',4'-oxadiazol-5'-yl)tropane analogues of cocaine: affinities at the cocaine binding site at the dopamine, serotonin, and norepinephrine transporters” (J Med Chem, 1993).

The target in assay [1] is Norepinephrine transporter (Rattus norvegicus, UniProt Q9WTR4). Put plainly: Binding affinity towards norepinephrine transporter by displacement of [3H]nisoxetine radioligand from rat brain. (In general: In a radioligand displacement assay an active substance lowers the binding of a labelled ligand.)
In assay [2] the target is Monoamine transporters; serotonin & dopamine (Rattus norvegicus) (UniProt P31652+P23977). Briefly: Ratio between serotonin transporter and Dopamine transporter. The class given is protein assay.
The target in assay [3] is Monoamine transporters; Norepininephrine & dopamine (Rattus norvegicus) (UniProt P23977+Q9WTR4). Put plainly: Ratio between norepinephrine and Dopamine transporter. Format: protein assay.
The target in assay [4] is Sodium-dependent dopamine transporter (Rattus norvegicus, UniProt P23977). Briefly: Binding affinity towards Dopamine transporter by displacement of [3H]WIN-35428 radioligand from rat brain.
Assay [5] concerns the target Sodium-dependent serotonin transporter (Rattus norvegicus, UniProt P31652). Briefly: Binding affinity towards serotonin transporter by displacement of [3H]- paroxetine radioligand from rat brain. The essentials:
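Midbrain tissue (1.5 mg original wet weight) with 0.2 nM [3H]paroxetine in 50 mM Tris, 120 mM NaCl, 5 mM KCl, pH 7.4, for 90 min at room temperature; nonspecific binding defined with 1 μM citalopram. Terminated by filtration through polyethylenimine-soaked GF/B filters with ice-cold buffer washes. Mean ± SE of four triplicate experiments.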

Chain of Sodium-dependent serotonin transporter (P31652 whole entry): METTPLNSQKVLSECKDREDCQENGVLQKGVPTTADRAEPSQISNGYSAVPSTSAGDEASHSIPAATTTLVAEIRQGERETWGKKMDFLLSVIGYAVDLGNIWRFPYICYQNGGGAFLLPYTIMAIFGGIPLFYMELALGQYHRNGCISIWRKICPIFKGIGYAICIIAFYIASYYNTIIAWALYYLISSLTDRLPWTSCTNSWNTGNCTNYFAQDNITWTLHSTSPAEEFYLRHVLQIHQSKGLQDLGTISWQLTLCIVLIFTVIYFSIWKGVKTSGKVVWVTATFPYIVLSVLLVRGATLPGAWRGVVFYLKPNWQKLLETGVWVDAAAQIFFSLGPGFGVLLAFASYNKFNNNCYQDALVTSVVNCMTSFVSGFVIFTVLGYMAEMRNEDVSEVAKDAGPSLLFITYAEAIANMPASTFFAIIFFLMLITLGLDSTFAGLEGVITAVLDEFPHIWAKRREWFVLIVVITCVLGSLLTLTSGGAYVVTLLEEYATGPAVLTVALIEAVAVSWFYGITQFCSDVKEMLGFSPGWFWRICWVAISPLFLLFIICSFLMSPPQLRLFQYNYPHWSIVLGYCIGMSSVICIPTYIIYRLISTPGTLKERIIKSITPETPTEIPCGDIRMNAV
Chain of Norepinephrine transporter (Q9WTR4 whole entry): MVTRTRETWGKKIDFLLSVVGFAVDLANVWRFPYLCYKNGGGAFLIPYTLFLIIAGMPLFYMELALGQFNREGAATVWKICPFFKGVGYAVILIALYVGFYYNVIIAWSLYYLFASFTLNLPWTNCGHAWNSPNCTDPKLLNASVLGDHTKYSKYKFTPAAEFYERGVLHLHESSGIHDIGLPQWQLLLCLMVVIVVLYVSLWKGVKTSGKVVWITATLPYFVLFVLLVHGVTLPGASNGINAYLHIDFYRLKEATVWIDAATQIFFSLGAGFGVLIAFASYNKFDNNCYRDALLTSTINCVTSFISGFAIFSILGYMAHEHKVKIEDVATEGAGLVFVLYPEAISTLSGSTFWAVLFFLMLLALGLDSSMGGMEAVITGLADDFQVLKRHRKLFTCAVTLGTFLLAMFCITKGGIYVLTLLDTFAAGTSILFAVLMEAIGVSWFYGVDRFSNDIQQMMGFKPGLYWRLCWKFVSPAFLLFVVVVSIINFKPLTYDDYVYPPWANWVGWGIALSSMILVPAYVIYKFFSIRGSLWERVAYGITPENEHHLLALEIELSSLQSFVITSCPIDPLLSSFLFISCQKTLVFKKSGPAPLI
Chain of Monoamine transporters; serotonin & dopamine (Rattus norvegicus) (P23977 whole entry, looked up): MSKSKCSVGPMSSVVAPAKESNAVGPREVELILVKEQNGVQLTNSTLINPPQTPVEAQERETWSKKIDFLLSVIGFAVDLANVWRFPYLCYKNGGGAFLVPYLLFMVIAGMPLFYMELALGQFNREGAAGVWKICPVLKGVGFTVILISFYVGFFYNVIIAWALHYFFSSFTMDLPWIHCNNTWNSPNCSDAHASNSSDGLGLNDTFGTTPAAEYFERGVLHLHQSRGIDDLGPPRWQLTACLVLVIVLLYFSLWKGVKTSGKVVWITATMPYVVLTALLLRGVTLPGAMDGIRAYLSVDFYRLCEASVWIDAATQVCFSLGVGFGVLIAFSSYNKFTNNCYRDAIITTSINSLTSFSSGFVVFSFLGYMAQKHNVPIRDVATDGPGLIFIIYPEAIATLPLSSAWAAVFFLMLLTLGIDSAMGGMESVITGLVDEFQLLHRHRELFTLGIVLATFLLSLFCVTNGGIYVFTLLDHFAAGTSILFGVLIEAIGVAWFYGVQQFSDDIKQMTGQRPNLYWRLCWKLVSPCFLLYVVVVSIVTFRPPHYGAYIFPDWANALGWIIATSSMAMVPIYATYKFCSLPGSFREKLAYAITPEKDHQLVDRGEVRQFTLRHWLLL
Chain of Monoamine transporters; serotonin & dopamine (Rattus norvegicus) (P31652 whole entry, looked up): as the sequence (P31652 whole entry) above
Chain of Sodium-dependent dopamine transporter (P23977 whole entry): as the sequence (P23977 whole entry, looked up) above

In general, IC50 refers to the midpoint of a concentration-inhibition curve. In turn, `COC(=O)[C@@H]1C2CC[C@H](C[C@@H]1c1ccccc1)N2C` showed a concentration for half-maximal inhibition (IC50) in assay [1] of 920 nM. This lies in the sub-micromolar range.

For the compound `Cc1noc(C2C3CC[C@H](C[C@@H]2c2ccccc2)N3C)n1` (stereo in doubt; 6) [listing 1 of 2 here], the Ratio was determined as 32 in assay [2] and 69 in assay [3].

Regarding `Cc1noc(C2C3CC[C@H](C[C@@H]2c2ccccc2)N3C)n1` (stereo in doubt; 7) [listing 1 of 2 here], the 50% inhibitory concentration (IC50) in assay [4] came to 204 nM; in assay [1], 35800 nM; in assay [5] it was 29400 nM.

Consider `Cc1noc(C2C3CC[C@H](C[C@@H]2c2ccccc2)N3C)n1` (stereo in doubt; 6) [listing 2 of 2 here], for which the 50% inhibitory concentration (IC50) was 1030 nM in assay [4], 71000 nM in assay [1] and 33100 nM in assay [5].

As to `Cc1noc(C2C3CC[C@H](C[C@@H]2c2ccccc2)N3C)n1` (stereo in doubt; 5a) [listing 1 of 2 here], the Ratio in assay [2] is 38; in assay [3] it was 79.

Take `Cc1ccc([C@H]2C[C@H]3CCC(C2C(=O)Oc2ccccc2)N3C)cc1` (some centres undefined): the IC50 in assay [4] amounted to 3.27 nM; in assay [1], 5830 nM; in assay [5] it was 24500 nM. For the same compound, the Ratio in assay [3] was determined as 1780.

With `Cc1noc(C2C3CC[C@H](C[C@@H]2c2ccc(Cl)cc2)N3C)n1` (some centres undefined), the values for the concentration for half-maximal inhibition (IC50) in assay [1] and in assay [5] were 363 nM and 2580 nM, respectively.

Turning to `Cc1ccc([C@H]2C[C@H]3CCC(C2c2nc(-c4ccccc4)no2)N3C)cc1` (some centres undefined), the IC50 in assay [4] is 2.33 nM; in assay [1], 60 nM; in assay [5], 1070 nM. The Ratio was 459 in assay [2] and 26 in assay [3].

As to `Cc1noc(C2C3CC[C@H](C[C@@H]2c2ccccc2)N3C)n1` (stereo in doubt; 7) [listing 2 of 2 here], the results for the Ratio in assay [2] and in assay [3] were 144 and 176, respectively.

As for `CN1C2CCC1C(C(=O)Oc1ccccc1)C(c1ccc(Cl)cc1)C2` (centres undefined), the half-maximal inhibitory concentration (IC50) in assay [4] came to 1.99 nM; in assay [1] it was 2960 nM. The Ratio in assay [3] is 1490.

Take `CN1C2CC[C@@H]1C[C@H](c1ccc(Cl)cc1)C2c1nc(-c2ccc(Br)cc2)no1` (some centres undefined): the half-maximal inhibitory concentration (IC50) was found to be 3.44 nM in assay [4], 1830 nM in assay [1] and 106 nM in assay [5]. Further, the Ratio in assay [2] was found to be 31; in assay [3], 532.

As to `CN1C2CC[C@@H]1C[C@H](c1ccc(Cl)cc1)C2c1nc(-c2ccccc2)no1` (some centres undefined), the half-inhibitory concentration (IC50) came to 1.62 nM in assay [4], 245 nM in assay [1] and 195 nM in assay [5]. The Ratio in assay [2] stood at 120; in assay [3], 151.

For `CC(C)c1noc(C2C3CC[C@H](C[C@@H]2c2ccc(Cl)cc2)N3C)n1` (some centres undefined), the half-maximal inhibitory concentration (IC50) in assay [4] was found to be 6 nM; in assay [1] it was 135 nM; in assay [5], 3460 nM. Further, the Ratio in assay [2] turned out to be 577; in assay [3], 23.

As for `Cc1noc(C2C3CC[C@H](C[C@@H]2c2ccccc2)N3C)n1` (stereo in doubt; 8) [listing 1 of 2 here], the results for the Ratio in assay [2] and in assay [3] were 243 and 42, respectively.

As for `Cc1noc(C2C3CC[C@H](C[C@@H]2c2ccccc2)N3C)n1` (stereo in doubt; 5a) [listing 2 of 2 here], the IC50 in assay [4] stood at 100 nM; in assay [1] it was 7880 nM; in assay [5], 3830 nM.

Consider `Cc1noc(C2C3CC[C@H](C[C@@H]2c2ccccc2)N3C)n1` (stereo in doubt; 8) [listing 2 of 2 here], for which the values for the concentration for half-maximal inhibition (IC50) in assay [4], in assay [1] and in assay [5] were 167 nM, 6990 nM and 40600 nM, respectively.

Take `CN1C2CC[C@@H]1C[C@H](c1ccc(Cl)cc1)C2c1nc(-c2ccc(Cl)cc2)no1` (some centres undefined): the IC50 was found to be 4.06 nM in assay [4], 4070 nM in assay [1] and 404 nM in assay [5]. Further, the Ratio in assay [2] stood at 100; in assay [3], 1000.

Regarding `COc1ccc(-c2noc(C3C4CC[C@H](C[C@@H]3c3ccc(Cl)cc3)N4C)n2)cc1` (some centres undefined), the results for the 50% inhibitory concentration (IC50) in assay [4], in assay [1] and in assay [5] were 1.81 nM, 835 nM and 337 nM, respectively. Also, the figures for the Ratio in assay [2] and in assay [3] were 186 and 461, respectively.

Consider `CC(C)OC(=O)C1C2CC[C@H](C[C@@H]1c1ccc(Cl)cc1)N2C` (some centres undefined), for which the IC50 in assay [4] worked out at 1.41 nM; in assay [1], 778 nM; in assay [5], 1400 nM. For the same compound, the Ratio in assay [3] is 551.
